# Screening results as filed in PubChem BioAssay.
# PLCb3 inh: blocks human PLC-beta3 enzyme activity | Q01970 | Purified PLC-beta3, fluorogenic substrate, fluorescence | inhibition, % at 12.2 µM | hit rate 0.18% among 370,000; in the data active = inhibition above about 11%
# procasp7 counter: activates human procaspase-7, counter-screen for procaspase-3 activators; P55210; hit rate 0.093% among 330,000; activation, % at 8.5 µM; recombinant procaspase-7, Ac-DEVD-pNA absorbance 405 nm; D23A/D198A/D206A triple mutant, cannot self-cleave; scale: DMSO 0, 5 µM enzyme 100;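 active = percent activation above the screen-wide mean plus 3 SD, cut at about 25% in these data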
#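 Material: Procaspase-7 triple mutant (PC-7 D3A) | Quantity: 2 µM procaspase-7 mutant as dispensed | Reagent: DEVD-pNA substrate | Times: 1 h preincubation, 2 h reaction | Technique: 405 nm absorbance of p-nitroaniline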
# PLCg1 inh: inhibitors of human phospholipase C gamma1; inhibition, % at 12.2 µM; AID 720700; purified PLC-gamma1, fluorogenic substrate, fluorescence; hit rate 0.84% among 370,000; P19174; in the data active = inhibition above about 9.5%
# sPLA2-III inh: Inhibits HGIII-sPLA2 liposome hydrolysis, primary screen | Q9NZ20 | QFRET BODIPY PC-A2 liposome hydrolysis, fluorescence | inhibition, % at 12.2 µM | hit rate 0.56% among 370,000;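 active = inhibition above mean plus 3 SD of compounds lying within the high and low control bounds, cut at about 19% in these data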
# Target sequence (Q9NZ20 whole entry, looked up): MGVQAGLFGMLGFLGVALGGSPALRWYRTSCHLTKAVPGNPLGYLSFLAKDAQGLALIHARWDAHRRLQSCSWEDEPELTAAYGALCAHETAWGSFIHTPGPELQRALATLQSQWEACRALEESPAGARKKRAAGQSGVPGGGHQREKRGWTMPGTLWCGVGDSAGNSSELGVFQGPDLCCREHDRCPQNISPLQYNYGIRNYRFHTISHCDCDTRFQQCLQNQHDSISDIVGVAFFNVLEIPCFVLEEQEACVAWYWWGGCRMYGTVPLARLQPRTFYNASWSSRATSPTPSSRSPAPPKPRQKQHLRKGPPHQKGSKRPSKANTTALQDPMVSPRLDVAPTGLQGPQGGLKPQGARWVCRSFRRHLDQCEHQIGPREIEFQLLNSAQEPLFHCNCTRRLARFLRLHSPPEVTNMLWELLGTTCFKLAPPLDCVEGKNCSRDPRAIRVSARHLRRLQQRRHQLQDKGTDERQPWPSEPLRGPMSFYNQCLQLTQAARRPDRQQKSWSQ
# proCasp3 act: activates human procaspase-3; P42574; recombinant procaspase-3 D3A, Ac-DEVD-pNA absorbance 405 nm; activation, % at 8.5 µM; hit rate 0.11% among 330,000; AID 463141;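 active = activation above the mean of all tested compounds plus 3 SD, cut at about 21% in these data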
#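 Technique: 405 nm absorbance of p-nitroaniline, reads at 0 and 120 min; Test system: Procaspase-3 D3A mutant; Incubation: 1 h enzyme-compound preincubation, then 2 h substrate reaction, 25 °C; Repeats: singlicate, each compound tested once; Benchmarks: low control DMSO wells, high control DMSO plus 5 µM PC-3 D3A.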
# hGIII sPLA2 conf: human GIII-sPLA2 inhibition, confirmation. shares compounds with sPLA2-III inh. recombinant hGIII-sPLA2, BODIPY PC-A2 QFRET fluorescence. inhibition, % at 12.2 µM. hit rate 34% among 2,000;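 active = mean inhibition across triplicates above the hit cutoff set in the earlier primary screen, cut at about 19% in these data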
# 535nm interf: counter-screen for HGIII-sPLA2 inhibitors: 535nm fluorescence interference | shares compounds with sPLA2-III inh | BODIPY FL product fluorescence interference, QFRET | inhibition, % at 12.2 µM | hit rate 8.5% among 2,000 | AID 743282;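 active = average inhibition above the solvent-only control mean plus 3 SD, cut at about 6% in these data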
# 535nm interf DR: interferes with 535nm fluorescence in dose response counter-screen | 240 tested, under 10 active | shares compounds with sPLA2-III inh | AID 743455 | BODIPY FL product fluorescence interference, cell-free | IC50, µM;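 active = IC50 at or below 10 µM; inactive = IC50 above 10 µM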
# Numbers stand for hits; . = inactive; / = not tested or not shown. Shown are actives, neighbours in structure and some others; about 1.6% of the full set was active somewhere.
SMILES,PLCb3 inh,procasp7 counter,PLCg1 inh,sPLA2-III inh,proCasp3 act,hGIII sPLA2 conf,535nm interf,others
Cc1cccc(C)c1NC(=O)NS(=O)(=O)c1ccccc1,.,/,.,.,/,/,/,
CCN(C(=O)CSc1nnc(C)n1-c1ccc(C)cc1)c1c(N)n(Cc2ccccc2)c(=O)[nH]c1=O,.,/,.,.,/,/,/,
CC1(C)CC(=O)C=C(c2ccc(-c3ccc(S(C)(=O)=O)cc3)cc2)C1=O,.,/,.,.,/,/,/,
COc1cccc(-c2n[nH]c(=S)n2Cc2ccco2)c1,.,.,.,23,.,25,.,
CN=c1scc(-c2ccccc2F)n1/N=C/c1ccc[nH]1,.,.,.,35,.,29,.,535nm interf DR=.
COc1ccc(NC(=O)CCCNC(=O)c2ccc(Cl)cc2)cc1S(=O)(=O)N1CCOCC1,.,/,.,.,/,/,/,
CN(C1=C(N2CCOCC2)C(=O)c2ccccc2C1=O)c1ccccc1,.,.,.,25.4,.,43.8,.,535nm interf DR=.
CCCN(CC(=O)Nc1ccccc1OC)C(=O)CCC(=O)c1ccc(Cl)s1,.,.,.,.,.,/,/,
Cc1noc(C)c1C(=O)OC(C)C(=O)c1c[nH]c2ccccc12 (stereo unspecified),.,/,.,.,/,/,/,
Cc1cc(Br)cc(/C=N/NC(=O)c2ccc3c(c2)OCO3)c1O,.,.,.,35.7,.,40.2,.,535nm interf DR=.
O=C(NC(=S)NNC(=O)c1ccccc1O)c1ccc([N+](=O)[O-])cc1,.,.,.,39,.,29,.,535nm interf DR=.
CC1CN(c2ccccc2)c2nc3c(c(=O)[nH]c(=O)n3C)n2C1 (stereo unspecified),.,.,.,.,.,/,/,
C[C@H](NC(=O)c1nc[nH]c1C(=O)N(C)CCO)c1ccccc1,.,/,.,.,/,/,/,
CC(C)CN(C(=O)COC(=O)CCc1nc2ccccc2s1)c1c(N)n(Cc2ccccc2)c(=O)[nH]c1=O,.,.,.,19.5,.,.,.,
CCCCc1n[nH]c(=S)n1Cc1ccc(Cl)cc1,.,.,.,20,.,26,.,
O=C(CCN1C(=O)/C(=C\c2ccccc2)SC1=S)NNC(=O)c1cccnc1,.,.,.,.,.,/,/,
CCOc1ccc(CNC2CCCCCCC2)cc1OC,.,.,.,.,.,/,/,
S=C(Nc1ccc(Nc2ccccc2)cc1)NN1CCOCC1,.,.,.,.,.,/,/,
Cc1ccc(C)c(NC(=O)CSc2nnc(-c3ccccc3)o2)c1,.,.,.,.,.,/,/,
Cc1ccc(C(=O)Nc2ncccc2S(=O)(=O)c2ccccc2)cc1,.,/,.,.,/,/,/,
CCCCN(CC(=O)NC1CC1)S(=O)(=O)c1ccc(OCC)cc1,.,.,.,.,.,/,/,
COC(=O)C(C(=O)OC)c1ccc(-n2cccc2)cc1,.,.,.,.,.,/,/,
O=C(Nc1nc(-c2ccccn2)cs1)c1ccco1,.,.,.,20,.,.,.,
C=CCOc1ccc(Cl)cc1-c1noc(-c2csc([C@H]3C[C@H](O)[C@@H](CO)O3)n2)n1,.,/,.,.,/,/,/,
CCOC(=O)C1C(C(=O)OCC)C(C)(C)C1N(C)C (stereo unspecified),.,/,.,.,/,/,/,
SMILES,PLCb3 inh,procasp7 counter,PLCg1 inh,sPLA2-III inh,proCasp3 act,hGIII sPLA2 conf,535nm interf,others
Fc1ccc(NC(=S)NN2CCOCC2)cc1Cl,.,.,.,24.7,.,.,.,
Nc1ccc(S(=O)(=O)Nc2ccc(Cl)nn2)cc1,.,.,.,22,.,.,.,
C=CCOC(=O)N1CCC2CC1c1c(-c3ccc(C(F)(F)F)cc3)cccc12 (stereo unspecified),.,/,.,.,/,/,/,
CCCCCOc1ccc(CSC(=N)N)cc1[N+](=O)[O-],.,.,.,45,.,30,.,535nm interf DR=.
N#CC(C#N)c1ccnc2ccccc12,.,/,.,19,/,.,.,
COc1ccc(OCCCC(=O)N2CCN(S(=O)(=O)c3cccc(F)c3)CC2)cc1,.,.,.,.,.,/,/,
Cc1cc(C)nc(SCCN(C)C)n1,.,.,.,.,.,/,/,
O=C(NC(=S)NNC(=O)c1ccccc1O)c1cccs1,.,.,.,30,.,30,.,535nm interf DR=.
Cc1ccc(/C=N/n2c(C3CCCCC3)n[nH]c2=S)s1,.,.,.,22,.,.,.,
S=c1[nH]nc(-c2ccc(Cl)cc2)n1CCCN1CCOCC1,.,.,.,20,.,.,.,
O=C(Nc1ccccc1)c1nc[nH]c1C(=O)NCc1ccccc1,.,.,.,.,.,/,/,
CCCc1n[nH]c(=S)n1Cc1ccco1,.,.,.,22,.,.,.,
O=C(Nc1nnc(-c2ccccc2F)s1)C1CCN(S(=O)(=O)c2ccc(Cl)cc2)CC1,.,.,.,23,.,.,.,
CCn1c(-c2c[nH]c3ccccc23)n[nH]c1=S,.,.,.,24,.,.,.,
O=C(NNC(=O)c1cccs1)c1ccc(Cl)c(S(=O)(=O)N2CCCC2)c1,.,.,.,.,.,/,/,
Cc1ccccc1Nc1ccc(S(=O)(=O)N2CCOCC2)cc1[N+](=O)[O-],.,.,.,20,.,.,.,
CNc1nc(N(C)C)nc(N(C)C)n1,.,.,.,.,.,/,/,
O=c1c2ccccc2ncn1-c1ccc([N+](=O)[O-])cc1[N+](=O)[O-],.,.,.,.,.,/,/,
COC(=O)CCn1[nH]c(=O)c2ccccc2c1=O,.,.,.,24,.,.,.,
C[C@@H]1CN([C@@H](C)CO)C(=O)CCCn2nncc2CO[C@@H]1CN(C)C(=O)Nc1ccccc1C(F)(F)F,.,/,.,20.7,/,.,.,
O=C(Nc1ccc(F)cc1Cl)c1ccc2c(=O)n3c(nc2c1)CCC3,.,.,.,.,.,/,/,
COP(=O)(OC)OC(C(=O)c1ccccc1)c1ccc(Cl)cc1 (stereo unspecified),.,/,.,.,/,/,/,
O=C(Nc1nc(-c2cc(Cl)sc2Cl)cs1)c1ccc(Br)s1,.,.,.,.,.,/,/,
N=C1CCCC1C(=S)SCCC(N)=O (stereo unspecified),.,/,.,.,/,/,/,
COc1ccc(/C=C2\SC(=O)N(CC(=O)NNC(=O)c3ccccc3O)C2=O)cc1OC,.,.,.,21,.,.,.,
CCOC(=O)c1ccc(NC(=S)Nc2cccc(N)n2)cc1,.,.,.,22,.,22,.,
Cc1ccc(OCCN2CCN(C)CC2)c([N+](=O)[O-])c1,.,.,.,22.2,.,.,.,
